Results as given in ChEMBL document CHEMBL1765065, “Pro-soft Val-boroPro: a strategy for enhancing in vivo performance of boronic acid inhibitors of serine proteases” (J Med Chem, 2011).
Activity calls are given as the source filed them. The calls are words filed in the database; no cut-off is given here. Starred links: 1 amine or outer side, 2 acyl side, 3 side chain; linkers in the order of their positions; H or OH if unused. Residues, ends and D or L forms follow the SMILES beside them. *: point of attachment. Suc = O=C(CCC(=O)[*:2])[*:1]; boroPro = OB(O)[C@@H]1CCCN1*

Assays:
[1] = biological target: T1, Dipeptidyl peptidase 4 (Homo sapiens, UniProt P27487); assay: Inhibition of DDP4 at pH 7.4 preincubated with alpha-chymotrypsin up to 8 hrs
Summary of the method: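 Prodrug preincubated with 0.1 mM α-chymotrypsin for 0, 0.5, 1, 2, 4, 6 or 24 h before purified DPPIV was added. The DPPIV assay then followed: 0.3 mM H-Ala-Pro-pNA, A410, HEPES/NaCl buffer.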
Target sequence in this assay (P27487 whole entry): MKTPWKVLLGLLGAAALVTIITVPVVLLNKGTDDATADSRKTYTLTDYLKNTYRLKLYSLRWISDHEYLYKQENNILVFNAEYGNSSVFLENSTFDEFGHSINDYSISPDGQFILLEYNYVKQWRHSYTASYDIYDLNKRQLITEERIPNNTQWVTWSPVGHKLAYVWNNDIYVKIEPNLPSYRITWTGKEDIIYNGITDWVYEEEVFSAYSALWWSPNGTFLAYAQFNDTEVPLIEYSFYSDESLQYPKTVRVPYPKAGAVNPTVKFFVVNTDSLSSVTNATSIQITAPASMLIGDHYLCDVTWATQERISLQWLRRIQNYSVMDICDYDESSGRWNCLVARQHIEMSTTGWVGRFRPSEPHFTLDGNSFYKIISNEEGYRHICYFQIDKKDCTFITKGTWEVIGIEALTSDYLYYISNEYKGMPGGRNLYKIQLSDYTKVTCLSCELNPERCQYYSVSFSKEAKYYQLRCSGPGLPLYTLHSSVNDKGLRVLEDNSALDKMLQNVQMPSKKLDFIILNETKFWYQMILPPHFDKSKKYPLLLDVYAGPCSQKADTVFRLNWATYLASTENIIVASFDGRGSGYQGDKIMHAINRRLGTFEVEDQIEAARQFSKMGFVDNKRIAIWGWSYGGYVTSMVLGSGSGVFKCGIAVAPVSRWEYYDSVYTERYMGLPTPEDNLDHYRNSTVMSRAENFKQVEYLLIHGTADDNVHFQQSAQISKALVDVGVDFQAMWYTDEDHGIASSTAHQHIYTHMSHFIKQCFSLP

[2] = biological target: T1, Dipeptidyl peptidase 4; assay: Inhibition of DDP4
Summary of the method: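 Purified DPPIV (~1 nM) in 0.1 M HEPES, 0.14 M NaCl, pH 7.4 or 8.0, at 25 or 37 °C. Inhibitor (10^-5 to 10^-11 M) preincubated 10 min with enzyme before 0.3 mM H-Ala-Pro-pNA; A410 read. Stocks made in HCl pH 2.0 or buffer pH 7.4/8.0 and diluted just before use.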
Target sequence in this assay (P27487 whole entry, looked up): as the sequence (P27487 whole entry) above

[3] = Inhibition of alpha-chymotrypsin
[4] = biological target: T1, Dipeptidyl peptidase 4; assay: Inhibition of DDP4 at pH 2 preincubated for 10 mins
Target sequence in this assay (P27487 whole entry): as above

[5] = biological target: T1, Dipeptidyl peptidase 4; assay: Inhibition of DDP4 at pH 7.4 preincubated for 10 mins
Target sequence in this assay (P27487 whole entry): as above

[6] = Chemical stability of the compound assessed as half life at physiological pH; format: physicochemical
[7] = system: Mus musculus; assay: Antidiabetic activity in po dosed C57BL/KS01HSDLeprdb mouse assessed as decrease in serum glucose AUC level by oral glucose tolerance test; format: functional, organism-based
Summary of the method: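 Diabetic male C57BL/KS01HSDLeprdb mice (nondiabetic C57BL/6NHHsd as comparison) acclimated 3 weeks and fasted 4 h. Given 0.0025, 0.01, 0.025 or 0.05 mg/kg free-inhibitor equivalent by oral gavage; vehicle H2O. Oral glucose 1 g/kg given 3 h post-dose. Glucometer blood glucose at predose, 15, 30, 60, 120 and 240 min (5 mice/group); AUC.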

[8] = system: Mus musculus; assay: Antidiabetic activity in C57BL/KS01HSDLeprdb mouse assessed as decrease in serum glucose AUC level at 0.5 mg/kg, po by oral glucose tolerance test; format: functional, organism-based; set-up: dose 0.5 mg/kg
[9] = (§1) Toxicity in po dosed Fisher rat assessed as mortality measured up to 24 hrs; format: organism-based; conditions: Fisher, in vivo
[10] = Effect on pro-drug activation assessed as Chg-Pro formation by mass spectrometry; format: physicochemical
Summary of the method: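 Prodrug (10 mM stock) incubated with purified DPPIV (2 μM stock) or no enzyme in 0.1 M HEPES, 0.14 M NaCl, pH 8.0, for 10 min at 25 °C. Desalted on C18 and lyophilized. Chg-Pro detected by reverse-phase HPLC-MS scanning its m/z; Chg-Pro was the reference.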

[11] = system: Mus musculus; assay: DDP4-mediated pro-drug activation in ip dosed wild type C57BL/6 mouse assessed as pro-drug level in serum by LC/MS analysis; format: organism-based; conditions: in vivo
Summary of the method: (§2)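 Wild-type C57BL/6 (CD26+/+) or DPPIV knockout (CD26-/-) mice, 3 per group, acclimated ≥1 week. Given 50 μg ip in PBS. Blood taken by cardiac puncture after 5 min and treated with 10% TCA. Supernatant intact prodrug quantified by reverse-phase HPLC-MS base peak chromatograms.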

[12] = system: Mus musculus; assay: DDP4-mediated pro-drug activation in ip dosed CD26 -/- mouse assessed as pro-drug level in serum by LC/MS analysis; format: organism-based; conditions: in vivo; summary of the method: as §2
[13] = system: Rattus norvegicus; assay: as §1; format: organism-based; conditions: in vivo, 24 h

C[C@H](NC(=O)CCC(=O)O)C(=O)N[C@@H](C)C(=O)N1CCC[C@H]1C(=O)N[C@@H](Cc1ccccc1)C(=O)N[C@@H](C)C(=O)N1CCC[C@H]1B(O)O (Suc-AAPFA-boroPro)
IC50 [1]: 0.7 nM | inhibition [2]: inactive | inhibition [3]: inactive

C[C@H](NC(=O)[C@@H]1CCCN1C(=O)[C@@H](N)Cc1ccccc1)C(=O)N1CCC[C@H]1B(O)O
IC50 [4]: 8.3 nM | IC50 [5]: 7 nM

CC(=O)N[C@H](C(=O)N1CCC[C@H]1B(O)O)C(C)C
half-life [6]: 30 min

CC(C)[C@H](N)C(=O)N1CCC[C@H]1B(O)O [TALABOSTAT]
Activity [7]: Dose-dependent effect | Activity [8]: inactive | LD50 at 24 h [9]: 0.5 mg/kg

CC(C)[C@H](NC(=O)[C@@H]1CCCN1C(=O)[C@@H](N)C1CCCCC1)C(=O)N1CCC[C@H]1B(O)O
IC50 [4]: 20 nM | IC50 [5]: 19 nM | Activity [10]: Not Active | Activity [11]: Not Active | Activity [12]: Active | Activity [7]: Dose-dependent effect | Activity [8]: Active | Activity [13]: Non-toxic
